B1: tRNA (parent)
chain: GUUCCGUUGGCGUAAUGGUAACGCGUCUCCCUCCUAAGGAGAAGACUGCGGGUUCGAGUCCCGUACGGAACG

Variants of: B1
Assay: yeast fitness, log relative to wild type (ln ratio); higher = fitter; tRNA-Arg(CCU), competitive growth, 37 C, 1 M NaCl
How it was run: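 A combinatorial tRNA-Arg(CCU) variant library was carried on a HIS3 centromeric plasmid in BY4742 lacking the chromosomal gene, from two independent transformations. Pools grew 4 generations in SC-HIS at 30 °C, then ~6.5 generations (~26.5 h) in SC-HIS 1M NaCl at 37 °C, with three outputs per input. Variants were counted by 125 bp paired-end Illumina sequencing. Fitness is ln of each genotype's generations (OD-scaled log2 output/input frequency, inverse-variance weighted across replicates) over the wild-type's.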

Variant	yeast fitness (ln)
U2C G6U C27U C66U C71U	-0.265
U2C G6U C27U A43C C66A A70U	-0.167
U2C G6U C27U A43C C66A A70G	-0.0266
U2C G6U A43C A69G A70U	-0.152
U2C G6U A43C A69G A70G	-0.143
U2C G6U C71U	-0.0615
U2C G6U A43C C66A A69G A70U C71U	-0.321
U2C G6A C46U C66U A69G A70U C71U	-0.419
U2C G6U C27U C66U	-0.0859
U2C G6U C27U C66A	-0.24
U2C G6U C46U C66A A70U C71U	-0.121
U2C G6U C27U C66U A69G A70G C71U	-0.288
U2C G6U A43C C46U C66U A70G	-0.0851
U2C G6U A43C C46U C66U A70U	-0.123
U2C G6U C27U C46U C71U	-0.235
U2C G6U C27U C46U C66A A69G A70U	-0.114
U2C G6U C27U C46U C66A A69G A70G	-0.035
U2C G6U A69G A70U	-0.117
U2C G6U A69G A70G	-0.133
U2C G6U C46U C66U A69G A70U C71U	-0.282
U2C G6U C27U A43C C66A A69G A70G C71U	-0.431
U2C G6U A43C C46U A70G C71U	-0.278
U2C G6U C46U C66A A70G C71U	-0.0101
U2C G6U A43C C46U C66U A70G C71U	-0.352

Variant	yeast fitness (ln)
U2C G6U C27U A69G C71U	-0.22
U2C G6U C27U A43C C46U C66U A69G A70U C71U	-0.391
U2C G6A C66A A70U C71U	-0.0758
U2C G6U C27U A43C C66U C71U	-0.338
U2C G6A C46U C66U A69G C71U	-0.183
U2C G6U A69G A70G C71U	-0.325
U2C G6A C46U C66U	0.00338
U2C G6U C27U C66A A69G A70G	-0.0927
U2C G6U C27U A43C C46U C66A A70U	-0.0786
U2C G6U C27U A43C C46U C66A A70G	-0.0237
U2C G6U C27U A43C C46U C66U A69G C71U	-0.465
U2C G6U C66A C71U	-0.294
U2C G6U A43C C46U C66A A70G C71U	0.00139
U2C G6A C46U C66U A70U C71U	-0.183
U2G A43C A70G C71U	-0.123
U2C G6U C27U C66A A69G A70U C71U	-0.525
U2C G6U A43C C46U C66U C71U	-0.242
U2C G6U C27U C46U C66U A69G A70G C71U	-0.493
U2C G6U C27U C46U A69G C71U	-0.232
U2C G6U C27U A43C C46U A69G A70G C71U	-0.188
U2C G6U C46U C66A A70G	-0.013
U2C G6U C46U C66A A70U	0.000469
U2G	-0.0125
U2C G6U C27U A43C C66U A69G A70U C71U	-0.419

Variant	yeast fitness (ln)
U2C G6U C46U C66U A69G C71U	-0.221
U2C G6U A43C C46U C66U A69G C71U	-0.347
U2C G6U C27U A43C C66A A69G A70U C71U	-0.398
U2C G6U A43C C46U C66U A69G A70U	-0.211
U2C G6U A43C C46U C66U A69G A70G	-0.262
U2G A43C C46U A70U C71U	-0.0246
U2C G6A C66U A69G A70U C71U	-0.343
U2C G6U C27U A70G C71U	-0.309
U2G A43C A69G A70U	-0.023
U2G A43C A69G A70G	-0.0982
U2C G6U C46U C66A C71U	-0.211
U2C G6U C46U A69G C71U	-0.0672
U2C G6A C66A A69G A70G C71U	-0.139
U2C G6U C27U A43C A69G C71U	-0.343
U2G A43C C46U C66A	-0.101
U2C G6U C46U A69G A70U	-0.086
U2C G6U C46U A69G A70G	-0.0922
U2C G6U C66A A70G C71U	-0.0156
U2C G6U C46U C66U A69G A70G	-0.066
U2C G6U C46U C66U A69G A70U	-0.0758
U2C G6U C27U A43C C46U C66A A70G C71U	-0.0138
U2C G6U A43C C46U C66A A69G A70U C71U	-0.396
U2C G6U A43C A70U C71U	-0.198
U2C G6U	-0.00207

Variant	yeast fitness (ln)
U2C G6U C27U A43C C46U A70U C71U	-0.182
U2C G6U C27U A43C C66A A69G A70G	-0.156
U2C G6U A43C	-0.0574
U2C G6A C46U C66U A70U	-0.0206
U2C G6A C46U C66U A70G	-0.00418
U2C G6U A43C C46U C66A A69G A70G C71U	-0.00753
U2C G6U A43C A69G A70U C71U	-0.4
U2C G6U C27U C46U A70G C71U	-0.359
U2C G6U C27U A43C C46U A70G C71U	-0.132
U2C G6U C27U C66U A70U C71U	-0.35
U2G A43C C46U A69G A70G C71U	-0.12
U2C G6A C66A A70G C71U	-0.286
U2C G6U A43C C66U A70G C71U	-0.172
U2C G6U A43C C46U C66U A69G A70U C71U	-0.471
U2C G6U C27U A43C A70U C71U	-0.253
U2C G6U C46U C66A A69G A70U C71U	-0.185
U2C G6U C27U C66A A69G A70G C71U	-0.0793
U2C G6U C66U A69G C71U	-0.176
U2C G6U C27U A43C C66U A70G	-0.366
U2C G6U C27U A43C C66U A70U	-0.156
U2G A43C C46U C66A A69G A70U	-0.0871
U2G A43C C46U C66A A69G A70G	-0.186
U2C G6U A43C C66A A69G A70G C71U	-0.0618
U2C G6U C27U A43C C66A A70U C71U	-0.272

Variant	yeast fitness (ln)
U2C G6U C27U C46U C66A A70U C71U	-0.161
U2C G6U A43C A70G	-0.188
U2C G6U A43C A70U	-0.118
U2C G6U A43C C66A A70U C71U	-0.272
U2C G6U C27U C46U C66U A69G A70U	-0.218
U2C G6U C27U C46U C66U A69G A70G	-0.3
U2C G6U A43C C46U A69G A70U	-0.0621
U2C G6U A43C C46U A69G A70G	-0.3
U2C G6U A43C C66U A69G A70U C71U	-0.479
U2C G6A C46U A69G A70G	-0.0375
U2C G6A C46U A69G A70U	-0.084
U2G A43C C46U A70G C71U	-0.149
U2C G6U C66A	-0.00733
U2C G6U C66U	-0.0417
U2C G6U C46U C66A A69G A70G C71U	-0.0159
U2C G6U C66A A70U C71U	-0.105
U2C G6A C46U C71U	-0.0887
U2C G6U C27U A43C A70G C71U	-0.324
U2C G6U C27U C66U A69G A70U C71U	-0.566
U2C G6U A43C C46U C66A C71U	-0.077
U2C G6U C27U C46U C66A	-0.267
U2C G6U C27U C46U C66U	-0.183
U2C G6U C27U A43C C46U C66U A70U	-0.173
U2C G6U C27U A43C C46U C66U A70G	-0.304

Variant	yeast fitness (ln)
U2G A43C C46U A69G A70U C71U	-0.509
U2C G6A C46U C66A A69G A70G C71U	-0.258
U2C G6A C46U C66A A70G	-0.016
U2C G6A C46U C66A A70U	-0.067
U2C G6U A43C A69G A70G C71U	-0.13
U2G A43C C46U	-0.0426
U2C G6U C27U A43C C66U A69G A70G C71U	-0.347
U2G A43C A70U C71U	-0.0697
U2C G6U C27U C46U	-0.0552
U2C G6U C27U A43C C46U C66U A69G A70G	-0.256
U2C G6U C27U A43C C46U C66U A69G A70U	-0.3
U2C G6A C66U	0.00772
U2C G6U C27U C46U C66U A69G C71U	-0.397
U2C G6A C46U C66U A70G C71U	-0.00476
U2C G6U C27U A43C C66U A70G C71U	-0.313
U2C G6U C27U C46U C66A A69G A70G C71U	-0.0348
U2C G6U A43C C66U A69G A70U	-0.231
U2C G6U A43C C66U A69G A70G	-0.31
U2C G6U A43C C46U A70U C71U	-0.125
U2C G6A C46U C66U C71U	-0.164
U2C G6U C66U A70U C71U	-0.233
U2C G6U C46U C66A	-0.0276
U2C G6U C46U C66U	-0.12
U2C G6U C27U A43C C46U A70U	-0.151

Variant	yeast fitness (ln)
U2C G6U C27U A43C C46U A70G	-0.204
U2C G6U A43C C46U A69G A70U C71U	-0.393
U2C G6U C27U C46U C66U A70U C71U	-0.335
U2C G6U C66A A69G A70G C71U	-0.00896
U2C G6U C27U A69G A70G C71U	-0.157
U2C G6U C66A A70G	-0.0114
U2C G6U C66A A70U	0.0021
U2C G6U C46U C66U A69G A70G C71U	-0.1
U2C G6U C27U A43C C46U C66U A70G C71U	-0.225
U2C G6A C46U A69G A70U C71U	-0.183
U2C G6U C27U C46U C66A A70G C71U	-0.0247
U2C G6U C27U A43C C66A C71U	-0.176
U2C G6U C66U A69G A70U C71U	-0.468
U2C G6U A43C C66U A69G A70G C71U	-0.352
U2C G6U C27U A43C C46U C66U A69G A70G C71U	-0.275
U2C G6U C27U A43C C46U C66A A69G A70G C71U	-0.0738
U2C G6A C27U C66U A69G A70G C71U	-0.0741
U2C G6U C27U A43C C46U A69G A70U	-0.126
U2C G6U C27U A43C C46U A69G A70G	-0.227
U2C G6U C27U A43C C46U C66U	-0.0875
U2C G6U C27U A43C C46U C66A	0.00284
U2G A43C C46U A69G C71U	-0.107
U2C G6U C46U A70U C71U	-0.0786
